# Compounds with a hit are over-represented: about 3.9% of the library has one in this group of screens.
# CHO parental Ca – counter-screen: ATP calcium response change in parental CHO cells. 330,000 tested, 0.63% active. inhibition, % at 5.6 µM. parental CHO-K1, ATP-induced calcium, Fluo-8 fluorescence;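 active = inhibition above that plate's mean sample inhibition plus 3 SD, cut at about 26% in these data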;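 also: 0% = ATP-challenged DMSO wells and 100% = DMSO wells without ATP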
#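 Measured by: calcium-sensitive Fluo-8 fluorescence / Test system: CHO parental line / Controls: ATP-challenged DMSO wells low, unchallenged DMSO wells high / Measure: % inhibition / Compound: single nominal dose of 5.6 µM per compound / Replicates: single well per compound, no replicates / Reagent: ATP as calcium-mobilizing challenge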
# TAAR1 ag – human TAAR1 agonism. 360,000 tested, 0.99% active. CHO RD-HGA16 TAAR1, Fluo-8 calcium fluorescence; vehicle wells 0%, saturating PEA agonist 100%. activation, % at 3 µM. Q96RJ0;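 active = activation above the mean activation of all test compounds in the run plus 3 SD, cut at about 38% in these data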
# Target sequence (Q96RJ0 whole entry, looked up): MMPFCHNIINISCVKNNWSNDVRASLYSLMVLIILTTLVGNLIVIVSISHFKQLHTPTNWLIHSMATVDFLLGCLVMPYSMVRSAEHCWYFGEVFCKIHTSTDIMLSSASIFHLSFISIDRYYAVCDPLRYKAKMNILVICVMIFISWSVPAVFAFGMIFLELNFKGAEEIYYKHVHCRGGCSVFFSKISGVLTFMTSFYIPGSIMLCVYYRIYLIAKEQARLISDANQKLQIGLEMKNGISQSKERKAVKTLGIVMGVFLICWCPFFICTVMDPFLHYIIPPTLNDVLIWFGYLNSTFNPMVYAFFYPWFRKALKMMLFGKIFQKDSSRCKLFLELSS
#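 System: CHO RD-HGA16 cells carrying human TAAR1 plus Gα16; Incubation: 17-24 h seeding, 75 min 37 °C dye, 30 min RT; Measured by: Fluo-8 fluorescence, 5 s baseline then 140 s kinetic read; Control set: DMSO and PEA EC100; Replication: single well for each compound.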
# OX1R antag-1 – blocks the human orexin 1 receptor; AID 434989; CHO/OX1R cells, Fluo-8 calcium fluorescence, orexin A; 330,000 tested, 0.43% active; O43613; inhibition, % at 5 µM;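 active = inhibition above its plate's threshold, mean inhibition of all tested compounds on the plate plus 3 SD, cut at about 37% in these data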;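 also: 0% = orexin A challenge wells and 100% = SB-334867-A antagonist wells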
# Target sequence (O43613 whole entry, looked up): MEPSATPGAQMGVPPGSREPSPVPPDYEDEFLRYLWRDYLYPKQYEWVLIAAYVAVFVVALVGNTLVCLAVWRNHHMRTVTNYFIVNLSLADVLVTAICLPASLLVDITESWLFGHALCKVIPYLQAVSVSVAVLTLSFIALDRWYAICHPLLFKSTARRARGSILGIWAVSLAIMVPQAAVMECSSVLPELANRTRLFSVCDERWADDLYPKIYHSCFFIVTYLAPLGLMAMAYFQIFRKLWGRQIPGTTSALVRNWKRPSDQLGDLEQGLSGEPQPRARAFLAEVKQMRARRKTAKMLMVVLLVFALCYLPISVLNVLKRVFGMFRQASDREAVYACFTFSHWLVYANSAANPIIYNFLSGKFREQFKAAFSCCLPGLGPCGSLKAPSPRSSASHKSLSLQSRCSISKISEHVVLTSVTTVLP
# TAAR1 antagonist – human TAAR1 antagonism | 360,000 tested, 1.5% active | AID 624466 | Q96RJ0 | CHO RD-HGA16 TAAR1, Fluo-8 calcium fluorescence, antagonist | inhibition, % at 3 µM;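 active = inhibition above a per-plate cutoff, the mean inhibition of test compounds on that plate plus 3 SD, cut at about 49% in these data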;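 also: 0% = DMSO plus EC80 beta-PEA response and 100% = DMSO alone without agonist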
#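 Material: CHO RD-HGA16 cells bearing hTAAR1; compound dosing: one-point dosing, 3 µM nominal final; schedule: dye loading 75 min at 37 °C, then 30 min room temperature; measured by: calcium fluorescence with Fluo-8; control set: vehicle and agonist controls; replication: n of 1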
# OX1R antag-2 – OX1R (human) antagonism; 330,000 tested, 1.8% active; O43613; inhibition, % at 6.6 µM; OX1R-expressing cells, FRET antagonist read-out; in the data active = inhibition mostly above about 38%, no sharp cut-off; inactive = mostly below about 40%;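 also: 0% = agonist challenge alone and 100% = reference antagonist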
# TAAR1 ag confirm – confirmation of human TAAR1 agonists | shares compounds with TAAR1 ag | CHO RD-HGA16 TAAR1, Fluo-8 calcium fluorescence; scaled: DMSO 0%, maximal phenethylamine 100% | activation, % at 3 µM | 2,400 tested, 82% active;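 active = activation above a cutoff set at the run's mean compound activation plus 3 SD, cut at about 39% in these data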
# Ga16 nonsel ag – counter-screen for TAAR1 agonists: nonselective agonists in parental cells; shares compounds with TAAR1 ag; CHO-Ga16 parental, Fluo-8 calcium fluorescence; normalized to maximal ATP response, DMSO zero; activation, % at 3 µM; 2,400 tested, 50% active; AID 651787;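 active = activation above the run cutoff, the mean activation over all tested wells plus 3 SD, cut at about 12% in these data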;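 also: 0% = DMSO wells and 100% = maximal ATP response on the peak over basal ratio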
# TAAR1 desens – TAAR1 response desensitization, agonist counter-screen; inhibition, % at 3 µM; CHO RD-HGA16 hTAAR1, Fluo-8 calcium, beta-PEA response inhibition; AID 651951; shares compounds with TAAR1 ag; 2,400 tested, 46% active;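 active = inhibition above the run cutoff, the mean inhibition of all test compounds plus 3 SD, cut at about 49% in these data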;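 also: beta-PEA stimulus applied at its EC80; loss of beta-PEA calcium signal after compound pretreatment read as receptor desensitization; 0% = DMSO with beta-PEA at EC80 and 100% = DMSO alone without agonist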
# Ga16 antag count – nonselective Ga16 antagonism, counter-screen; CHO-Ga16 ATP-induced calcium, Fluo-8 fluorescence; shares compounds with TAAR1 ag; 2,400 tested, 39% active; inhibition, % at 3 µM; AID 651952;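 active = inhibition above the plate's mean compound inhibition plus 3 SD, computed per plate, cut at about 22% in these data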;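 also: 0% = EC80 ATP with DMSO and 100% = DMSO wells without ATP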
# Numbers without * were called inactive; nt = no result given.
SMILES,CHO parental Ca,TAAR1 ag,OX1R antag-1,TAAR1 antagonist,OX1R antag-2,TAAR1 ag confirm,Ga16 nonsel ag,TAAR1 desens,Ga16 antag count
O=C(CNSc1ccc([N+](=O)[O-])cc1[N+](=O)[O-])OCc1ccccc1,nt,0.4,nt,4.5,nt,nt,nt,nt,nt
CCN(CC)S(=O)(=O)c1ccc(C(=O)NCCSc2c[nH]c3ccccc23)cc1,-7.9,54.9*,-28.7,86.4*,16.1,1.1,3.3,16.3,16.6
Cc1cc(=O)[nH]c(SCC(=O)N2CCc3ccccc3C2)n1,-13.1,77.1*,-15.7,56.2*,2.6,77.3*,5.3,20.3,11.9
COc1ccc(CC(=O)NC(=S)Nc2cccc(C)c2)cc1,0.8,81.7*,-1.0,49.4*,-7.3,70.9*,50.2*,52.0*,45.0*
Cc1cc(N/N=C/c2ccccc2)nc(NCc2ccccc2)n1,-9.1,50.5*,-14.0,27.7,22.0,62.7*,17.0*,39.2,17.6
Cc1nn(C)c(Cl)c1/C=N/OC(=O)c1ccc(F)cc1,14.1,88.0*,-35.4,11.4,12.8,3.0,1.6,2.9,9.8
CCc1c(-c2ccccc2Br)ncn1CCc1ccccc1OC,nt,43.9*,nt,52.8*,nt,70.1*,10.5,59.0*,27.5*
CC1=C(C(=O)OCc2ccccc2)C(c2ccc(-c3ccccc3)cc2)NC(=O)N1CCCCCC(=O)O (stereo unspecified),-18.9,95.0*,-7.9,91.9*,12.6,-0.5,9.5,13.8,29.3*
C[C@H](CO)N1C[C@H](C)[C@H](CN(C)S(=O)(=O)c2ccc3ccccc3c2)OCc2cnnn2CCCC1=O,nt,3.0,nt,-9.7,nt,nt,nt,nt,nt
Cc1ccc(-c2cc(-c3ccccc3)nc(N/N=C/c3cccnc3)n2)cc1,-13.3,7.3,-9.7,35.6,5.2,nt,nt,nt,nt
CN(C)CCCN(C(=O)c1ccc(S(=O)(=O)N2CCc3ccccc3C2)cc1)c1nc2ccc(F)cc2s1,-12.3,75.0*,-6.7,50.0*,19.4,69.2*,46.3*,39.9,42.4*
C=CCO[C@H]1CN(C(=O)OC)[C@@H]2C[C@H]1Oc1ccccc12,nt,1.6,nt,-3.8,nt,nt,nt,nt,nt
CCN=C1NC(c2cccc(Cl)c2)C(C(=O)OC)=C(C)N1Cc1ccc(C(F)(F)F)cc1 (stereo unspecified),nt,28.4,nt,41.0,nt,nt,nt,nt,nt
N#Cc1c(NCCN)nc(-c2ccccc2)c2c1CCCC2,-24.8,54.2*,-10.7,-27.7,10.7,37.9*,5.1,9.4,8.2
Cc1ccc(C(=O)NCC(=O)OCc2nc3ccsc3c(=O)[nH]2)cc1C,nt,3.2,nt,-15.0,nt,nt,nt,nt,nt
Cc1ccnn1CC(=O)N/N=C/c1cccs1,-12.5,2.3,-11.5,-24.7,8.7,nt,nt,nt,nt
CN(C)CCCN(C(=O)c1ccc(S(=O)(=O)N2CCc3ccccc32)cc1)c1nc2ccc(F)cc2s1,-15.6,50.7*,-17.1,42.2,6.1,66.2*,35.5*,57.3*,40.7*
COc1ccc(C(=O)NCc2cc(C)nc3ccccc23)cc1OC,-11.4,0.3,0.4,-20.2,33.3,nt,nt,nt,nt
CC(Sc1nnc(C2CC2)n1C)C(=O)Nc1ccc(N2CCOCC2)cc1 (stereo unspecified),nt,-0.1,nt,-19.5,nt,nt,nt,nt,nt
CC1=C(C(=O)N2CCOCC2)CC(CC(=O)NCc2cccc3ccccc23)C(=O)N1Cc1ccccc1 (stereo unspecified),nt,1.6,nt,2.3,nt,nt,nt,nt,nt
Cc1ccccc1Nc1nc(N)[nH]c(=O)c1N=O,nt,0.2,nt,-4.3,nt,nt,nt,nt,nt
C/C(NCCc1ccc(O)cc1)=C1/CCOC1=O,nt,82.9*,nt,83.3*,nt,90.6*,2.6,69.5*,-6.4
COC(=O)C(NC(=O)c1ccc(F)cc1)(Nc1ncc(S(=O)(=O)c2ccc([N+](=O)[O-])cc2)s1)C(F)(F)F (stereo unspecified),-4.6,20.3,6.3,16.4,29.7,nt,nt,nt,nt
COc1cc(CNCCc2c[nH]c3ccccc23)ccc1OCc1ccc(F)cc1,10.6,59.9*,9.7,49.5*,10.3,53.8*,30.4*,52.2*,49.2*
CS(=O)(=O)c1ccc(-c2cnc3c(NC=O)cc(-c4ccsc4)cn23)cc1,nt,8.2,nt,-1.7,nt,nt,nt,nt,nt
SMILES,CHO parental Ca,TAAR1 ag,OX1R antag-1,TAAR1 antagonist,OX1R antag-2,TAAR1 ag confirm,Ga16 nonsel ag,TAAR1 desens,Ga16 antag count
CCN(CC)c1ccc(/C=N/NC(=O)Cc2nnc(NC(=O)Nc3ccccc3)s2)cc1,-11.7,57.3*,-10.0,20.8,6.3,50.4*,-0.3,35.7,10.9
CC(NC(=O)CN1C(=O)c2ccccc2C1=O)c1ccccc1 (stereo unspecified),-5.3,-0.5,5.0,-7.7,13.1,nt,nt,nt,nt
COc1cc(C2c3c(oc4ccccc4c3=O)C(=O)N2Cc2ccncc2)ccc1O (stereo unspecified),-3.5,3.1,-18.0,-23.3,7.2,nt,nt,nt,nt
CN(Cc1ccc(F)cc1)S(=O)(=O)c1nnc(NC(=O)c2ccccc2Br)s1,4.8,0.3,-10.7,-28.9,25.6,nt,nt,nt,nt
COc1cccc(NC(=O)N2CCc3ccccc3C2)c1,-2.0,46.5*,-20.2,-0.6,11.3,52.9*,1.2,13.6,10.2
CCc1ccc(OS(=O)(=O)c2cn(C)c(=O)n(C)c2=O)cc1,-3.9,5.3,-17.4,-58.2,6.3,nt,nt,nt,nt
CCOC(=O)N1CCN(C(C(=O)NC2CCCC2)C(C)C)CC1 (stereo unspecified),nt,1.6,nt,10.4,nt,nt,nt,nt,nt
Cc1nc(N2CCN(C(=O)c3ccco3)CC2)c2oc3ccccc3c2n1,-22.1,2.8,-7.6,-8.3,61.0,nt,nt,nt,nt
Cc1ccc(N2C(=O)c3ccc(C(=O)N4CCN(Cc5ccccc5)CC4)cc3C2=O)cc1,15.3,86.7*,16.9,80.7*,13.3,93.9*,49.2*,96.5*,73.9*
O=S1(=O)CC(N2CCN(CCO)CC2)CN1Cc1cn(Cc2cccc(C(F)(F)F)c2)nn1 (stereo unspecified),nt,3.2,nt,-4.5,nt,nt,nt,nt,nt
CC(=O)Nc1ccc(Sc2ncccc2C(=O)Nc2ccc(OC(F)(F)F)cc2)cn1,77.3*,138.8*,87.7*,104.2*,9.5,143.0*,107.0*,104.3*,89.7*
CCC1CN(C(=O)N2CCC(C(=O)Nc3ccccc3F)CC2)c2ccccc2O1 (stereo unspecified),-12.9,8.8,-35.3,35.8,12.0,nt,nt,nt,nt
CC1(c2ccccc2)NC(=O)N(CC(=O)Nc2ccccc2N2CCCCC2)C1=O (stereo unspecified),-13.6,24.3,-15.5,30.0,9.5,nt,nt,nt,nt
CCCCCCCCN1C(=O)[C@H](CC(=O)NCCc2ccccc2OC)C[C@@]2(C(=O)OC)CC(C)(C)CC=C12,nt,44.1*,nt,-40.0,nt,60.1*,2.6,24.0,13.0
